The text below walks through data of ChEMBL document CHEMBL1157486, “2-Substituted-16-ene-22-thia-1alpha,25-dihydroxy-26,27-dimethyl-19-norvitamin D3 analogs: Synthesis, biological evaluation, and crystal structure” (Bioorg Med Chem, 2008).

Broadly, the pEC50 is the EC50 on a negative log10 scale, so that one unit is a factor of ten.

The target in experiment [1] is T1, Vitamin D3 receptor (Rattus norvegicus) (UniProt P13053).
T1 sequence (whole entry): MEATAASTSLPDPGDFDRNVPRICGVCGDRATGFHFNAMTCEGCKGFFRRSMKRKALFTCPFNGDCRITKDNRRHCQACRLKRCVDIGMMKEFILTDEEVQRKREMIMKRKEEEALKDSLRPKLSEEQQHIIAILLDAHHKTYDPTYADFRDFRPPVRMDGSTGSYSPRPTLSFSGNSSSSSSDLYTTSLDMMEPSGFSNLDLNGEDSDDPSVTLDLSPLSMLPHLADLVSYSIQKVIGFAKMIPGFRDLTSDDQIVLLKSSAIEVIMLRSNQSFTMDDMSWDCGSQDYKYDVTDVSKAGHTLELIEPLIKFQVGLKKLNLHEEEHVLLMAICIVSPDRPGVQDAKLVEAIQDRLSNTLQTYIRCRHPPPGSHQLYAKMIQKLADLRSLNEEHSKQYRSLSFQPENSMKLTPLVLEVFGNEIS
In words: Displacement of [3H]1-alpha,25-(OH)2D3 from rat recombinant VDR expressed in Escherichia coli BL21 (DE3). The method in brief: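 Rat VDR-LBD lysate (sonicated cells) diluted ~1000-fold in 50 mM Tris pH 7.5 with 100 mM KCl, 5 mM DTT, 0.5% CHAPS and BSA 100 µg/mL. Ligand in EtOH preincubated 1 h at room temperature, then [3H]1α,25-(OH)2D3 (~5000 dpm) added for 18 h at 4 °C. Free ligand removed with dextran-coated charcoal, and bound fraction counted by scintillation. At least twice in duplicate.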
A general note: Displacement assays read how much labelled ligand stays bound in the presence of the test substance.

For a further experiment, the system named is Bone marrow cell. Put plainly: Effect on osteoclast formation in ddY mouse bone marrow cells co cultured with […] after 7 days.
The target of experiment [2] is Vitamin D3 receptor (Homo sapiens) (UniProt P11473). Put plainly: Increase in human VDR-mediated transcriptional activity in african green monkey COS7 cells after 24 hrs by luciferase assay.
Setting [3] is: Mus musculus, ddY, Bone marrow cell, 168 h.

pEC50: −log10 of the molar value. “And” between values parts separate entries of the source, which are not always exact repeats. Equal entries are not always repeated.

With `CCC(O)(CC)CS[C@H](C)C1=CC[C@H]2/C(=C/C=C3C[C@@H](O)C(C)(O)[C@H](O)C3)CCC[C@]12C` (stereo partly specified), the Activity in experiment [1] is 12% and 0.5%. Take `CCC(O)(CC)CS[C@@H](C)C1=CC[C@H]2/C(=C/C=C3C[C@@H](O)C[C@H](O)C3)CCC[C@]12C`: in experiment [1], the Activity was 60%. Turning to `[H][C@@]12CC=C([C@@H](C)SCC(O)(CC)CC)[C@@]1(C)CCC/C2=C\C=C1\C[C@@H](O)[C@H](OCCO)[C@H](O)C1` (stereo partly specified), the values for the negative logarithm of the EC50 (pEC50) (with Bone marrow cell (bone marrow cell); in experiment [2]) were 9.37 and 9.94, respectively. Regarding `[H][C@@]12CC=C([C@@H](C)SCC(O)(CC)CC)[C@@]1(C)CCC/C2=C\C=C1/C[C@@H](O)[C@H](OCCO)[C@H](O)C1` (stereo partly specified), the negative-log EC50 (pEC50) is 9.66 in the experiment on Bone marrow cell (setting [3]) and 10.62 in experiment [2].

For the molecule `CCC(O)(CC)CCS[C@@H](C)C1=CC[C@H]2/C(=C/C=C3C[C@@H](O)C[C@H](O)C3)CCC[C@]12C`, in experiment [1], the Activity is 100%. In turn, `[H][C@@]12CC=C([C@@H](C)SCC(O)(CC)CC)[C@@]1(C)CCC/C2=C\C=C1\C[C@@H](O)[C@@](C)(O)[C@H](O)C1` (stereo partly specified) showed a negative logarithm of the EC50 (pEC50) in experiment [2] of 9.92. On to `CCC(O)(CC)CSC(C)C1=CCC2/C(=C/C=C3C[C@@H](O)C(=CCO)[C@H](O)C3)CCC[C@]12C` (stereo partly specified) [listing 1 of 2 here], for which the pEC50 in experiment [2] was 10.07.

On to `CCC(O)(CC)CSC(C)C1=CCC2/C(=C/C=C3C[C@@H](O)C(C)(O)[C@H](O)C3)CCC[C@]12C` (stereo partly specified), for which the Activity in experiment [1] was 18% and 1%. In the experiment on Bone marrow cell (setting [3]), `C=C1/C(=C\C=C2/CCC[C@]3(C)[C@@H]([C@H](C)CCCC(C)(C)O)CC[C@@H]23)C[C@@H](O)C[C@@H]1O` [CALCITRIOL] gave a pEC50 of 8.70. Besides, the Activity in experiment [1] came out at 100%. The molecule `[H][C@@]12CC=C([C@@H](C)SCC(O)(CC)CC)[C@@]1(C)CCC/C2=C\C=C1/C[C@@H](O)[C@@](C)(O)[C@H](O)C1` (stereo partly specified) gave a negative logarithm of the EC50 (pEC50) in experiment [2] of 8.35.

In the case of `CCC(O)(CC)CCCS[C@H](C)C1=CC[C@H]2/C(=C/C=C3C[C@@H](O)C[C@H](O)C3)CCC[C@]12C`, the Activity in experiment [1] was 8%.

Turning to `CCC(O)(CC)CSC(C)C1=CCC2/C(=C/C=C3/C[C@@H](O)[C@](C)(O)[C@H](O)C3)CCC[C@]12C` (stereo partly specified), the negative logarithm of the EC50 (pEC50) in experiment [2] is 8.72. On to `CCC(O)(CC)CS[C@H](C)C1=CC[C@H]2/C(=C/C=C3C[C@@H](O)C(=CCO)[C@H](O)C3)CCC[C@]12C` [listing 1 of 2 here], for which the pEC50 in experiment [2] is 9.70. Take `CCC(O)(CC)CSC(C)C1=CCC2/C(=C/C=C3/C[C@@H](O)[C@H](OCCO)[C@H](O)C3)CCC[C@]12C` (stereo partly specified): the negative logarithm of the EC50 (pEC50) in the experiment with Bone marrow cell (bone marrow cell) was 10.40; in experiment [2], 10.57. Take `CCC(O)(CC)CSC(C)C1=CCC2/C(=C/C=C3\C[C@@H](O)[C@](C)(O)[C@H](O)C3)CCC[C@]12C` (stereo partly specified): the negative-log EC50 (pEC50) in experiment [2] is 10.77.

As to `CCC(O)(CC)CCCS[C@@H](C)C1=CC[C@H]2/C(=C/C=C3C[C@@H](O)C[C@H](O)C3)CCC[C@]12C`, the Activity in experiment [1] was 100%. In the case of `CCC(O)(CC)CCS[C@H](C)C1=CC[C@H]2/C(=C/C=C3C[C@@H](O)C[C@H](O)C3)CCC[C@]12C`, the Activity in experiment [1] stood at 4%. Take `CCC(O)(CC)CS[C@H](C)C1=CC[C@H]2/C(=C/C=C3C[C@@H](O)C(=CCO)[C@H](O)C3)CCC[C@]12C` [listing 2 of 2 here]: the negative logarithm of the EC50 (pEC50) in experiment [2] was 10.54. Consider `CCC(O)(CC)CSC(C)C1=CCC2/C(=C/C=C3C[C@@H](O)C(=CCO)[C@H](O)C3)CCC[C@]12C` (stereo partly specified) [listing 2 of 2 here], for which the pEC50 in experiment [2] was 10.59. For the molecule `CCC(O)(CC)CSC(C)C1=CCC2/C(=C/C=C3\C[C@@H](O)[C@H](OCCO)[C@H](O)C3)CCC[C@]12C` (stereo partly specified), the negative-log EC50 (pEC50) in the experiment with Bone marrow cell (setting [3]) is 10.46; in experiment [2], 11.68. Regarding `CCC(O)(CC)CS[C@H](C)C1=CC[C@H]2/C(=C/C=C3C[C@@H](O)C[C@H](O)C3)CCC[C@]12C`, in experiment [1], the Activity amounted to 6%.
